Data taken from ChEMBL document CHEMBL1759833, “Synthesis and biological evaluation of some 4-functionalized-pyrazoles as antimicrobial agents” (2011).
In brackets after ≈: the same amount, converted by molar mass.

Assays:
Format in all cases: functional
Staphylococcus aureus [1] = assay: Antibacterial activity against Staphylococcus aureus MTCC 96 for 24 hrs by agar diffusion method
How it was run: (§1)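 Agar well diffusion on Mueller Hinton agar plates swabbed with bacterial suspension of approx. 1.5 × 10⁸ cfu/mL. 8 mm wells were loaded with compound at 4.0 mg/mL in DMSO. Plates were incubated 37 °C for 24 h. Read-out was inhibition zone diameter in mm, including the 8 mm well, as mean of three replicates. Controls were DMSO (negative) and ciprofloxacin (positive).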

Bacillus subtilis [2] = assay: Antibacterial activity against Bacillus subtilis MTCC 121 for 24 hrs by macrodilution method; conditions: MTCC 121, 24 h
How it was run: (§2)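 MIC by NCCLS macrodilution tube method. Tubes were inoculated with bacteria at 1.5 × 10⁸ cfu/mL and incubated at 37 °C for 24 h. Turbidity was scored visually. Ciprofloxacin served as control.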

Bacillus subtilis [3] = assay: Antibacterial activity against Bacillus subtilis MTCC 121 for 24 hrs by agar diffusion method; how it was run: as §1
Aspergillus flavus = assay: Antifungal activity against Aspergillus flavus MTCC 871 assessed as inhibition of mycelial growth for 7 days by poisoned food method
How it was run: (§3)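 Poisoned food method. Compound at 4.0 mg/mL in DMSO was mixed into agar, poured and solidified at room temperature. Each plate was inoculated centrally with an 8 mm plug from an actively growing colony and incubated at 25 °C for 7 days. Colony diameter was converted to percent mycelial inhibition, in triplicate. Controls were DMSO (negative) and fluconazole (positive).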

Staphylococcus aureus [4] = assay: Antibacterial activity against Staphylococcus aureus MTCC 96 for 24 hrs by macrodilution method; conditions: MTCC 96, 24 h; how it was run: as §2
Aspergillus niger = assay: Antifungal activity against Aspergillus niger MTCC 282 assessed as inhibition of mycelial growth for 7 days by poisoned food method; how it was run: as §3

| SMILES | diameter of the inhibition zone (DIZ) (Staphylococcus aureus [1]) [mm] | MIC (Bacillus subtilis [2]) [µg/mL] | diameter of the inhibition zone (DIZ) (Bacillus subtilis [3]) [mm] | inhibition (INH) (Aspergillus flavus) [%] | MIC (Staphylococcus aureus [4]) [µg/mL] | inhibition (INH) (Aspergillus niger) [%] |
| --- | --- | --- | --- | --- | --- | --- |
| NS(=O)(=O)c1ccc(-n2cc(C(=O)O)c(-c3ccccc3)n2)cc1 | 15.3 | 128 (≈ 373 µM) | 16.6 | 55.5 | 128 (≈ 373 µM) | 50 |
| Cc1ccc(-c2nn(-c3ccc(S(N)(=O)=O)cc3)cc2C(=O)O)cc1 | 14.6 | 64 (≈ 179 µM) | 17.3 | 51.1 | > 128 | 46.6 |
| COc1ccc(-c2nn(-c3ccc(S(N)(=O)=O)cc3)cc2C(=O)O)cc1 | 15.6 | 64 (≈ 171 µM) | 17 | 44.4 | 128 (≈ 343 µM) | 44.4 |
| NS(=O)(=O)c1ccc(-n2cc(C(=O)O)c(-c3ccc(F)cc3)n2)cc1 | 15 | 64 (≈ 177 µM) | 18.6 | 48.8 | 128 (≈ 354 µM) | 52.5 |
| NS(=O)(=O)c1ccc(-n2cc(C(=O)O)c(-c3ccc(Cl)cc3)n2)cc1 | 18.6 | 32 (≈ 84.7 µM) | 21.6 | 44.4 | 64 (≈ 169 µM) | 45.5 |
| NC(=S)c1cn(-c2ccc(S(N)(=O)=O)cc2)nc1-c1ccc(F)cc1 | 17.6 | 128 (≈ 340 µM) | 15.3 | 61.1 | 64 (≈ 170 µM) | 44.4 |
| NC(=S)c1cn(-c2ccc(S(N)(=O)=O)cc2)nc1-c1ccc(Cl)cc1 | 18.3 | > 128 | 14.6 | 52.5 | 64 (≈ 163 µM) | 50 |
| NC(=S)c1cn(-c2ccc(S(N)(=O)=O)cc2)nc1-c1ccc(Br)cc1 | 21.6 | 64 (≈ 146 µM) | 18.3 | 51.1 | 32 (≈ 73.2 µM) | 44.4 |
| NC(=S)c1cn(-c2ccc(S(N)(=O)=O)cc2)nc1-c1cccs1 | 20.3 | 64 (≈ 176 µM) | 17.6 | 55.5 | 64 (≈ 176 µM) | 61.1 |
| NS(=O)(=O)c1ccc(-n2cc(C(=O)O)c(-c3ccc(Br)cc3)n2)cc1 | 15.6 | > 128 | 14.3 | 45.5 | 128 (≈ 303 µM) | 51.1 |
| NS(=O)(=O)c1ccc(-n2cc(C(=O)O)c(-c3ccc([N+](=O)[O-])cc3)n2)cc1 | 14.6 | 128 (≈ 330 µM) | 15 | 57.7 | > 128 | 61.1 |
| NS(=O)(=O)c1ccc(-n2cc(C(=O)O)c(-c3cccs3)n2)cc1 | 18.6 | 128 (≈ 366 µM) | 15.6 | 55.5 | 64 (≈ 183 µM) | 57.7 |
| NC(=S)c1cn(-c2ccc(S(N)(=O)=O)cc2)nc1-c1ccccc1 | 15.3 | 128 (≈ 357 µM) | 15 | 53.3 | 128 (≈ 357 µM) | 50 |
| Cc1ccc(-c2nn(-c3ccc(S(N)(=O)=O)cc3)cc2C(N)=S)cc1 | 21.6 | 128 (≈ 344 µM) | 16.3 | 51.1 | 32 (≈ 85.9 µM) | 44.4 |
| COc1ccc(-c2nn(-c3ccc(S(N)(=O)=O)cc3)cc2C(N)=S)cc1 | 16.6 | 128 (≈ 329 µM) | 15.6 | 57.7 | 128 (≈ 329 µM) | 55.5 |
| O=C(O)c1cn(C2CC2)c2cc(N3CCNCC3)c(F)cc2c1=O [CIPROFLOXACIN] | 27.6 | 5 (≈ 15.1 µM) | 26.3 |  | 5 (≈ 15.1 µM) |  |
| OC(Cn1cncn1)(Cn1cncn1)c1ccc(F)cc1F [FLUCONAZOLE] |  |  |  | 74.6 |  | 75.3 |
